Holding throughout (type): functional
In experiment [1] the test system is Culicidae. Nature of the experiment: Toxicity against fourth-instar larvae of Culex pipiens pallens assessed as mortality at 2 mg/kg measured after 7 to 10 days. In short, it runs like this:
(§1)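 For each concentration, 1 mL of dilution was added to 99 mL water and 20 fourth-instar larvae introduced. Percentage mortality assessed 7–10 days after treatment.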

Experiment [2] deals with Culicidae. Kind of experiment: Toxicity against fourth-instar larvae of Culex pipiens pallens assessed as mortality at 1 mg/kg measured after 7 to 10 days. An outline of the steps:
as §1

The test system of experiment [3] is Culicidae. Kind of experiment: Toxicity against fourth-instar larvae of Culex pipiens pallens assessed as mortality at 0.5 mg/kg measured after 7 to 10 days. In short, it runs like this: as §1
Experiment [4] relates to Mythimna separata. Nature of the experiment: Stomach toxicity in fourth-instar Mythimna separata (Oriental armyworm) larvae in compound treated corn leaves assessed as mortality at 100 mg/kg measured after 4 days. The note with it: 96 h.
The test system of experiment [5] is Mythimna separata. Kind of experiment: Stomach toxicity in fourth-instar Mythimna separata(Oriental armyworm) larvae in compound treated corn leaves assessed as mortality at 200 mg/kg measured after 4 days. As to conditions: 96 h.
Experiment [6] deals with Mythimna separata. Nature of the experiment: Stomach toxicity in fourth-instar Mythimna separata (Oriental armyworm) larvae in compound treated corn leaves assessed as mortality at 10 mg/kg measured after 4 days. The note with it: 96 h.
For experiment [7], the system named is Mythimna separata. Kind of experiment: Stomach toxicity in fourth-instar Mythimna separata (Oriental armyworm) larvae in compound treated corn leaves assessed as mortality at 25 mg/kg measured after 4 days. As to conditions: 96 h.
In experiment [8] the test system is Mythimna separata. Kind of experiment: Stomach toxicity in fourth-instar Mythimna separata (Oriental armyworm) larvae in compound treated corn leaves assessed as mortality at 50 mg/kg measured after 4 days. The note with it: 96 h.

Usually mortality stands for the percentage killed.

As to `COc1ccccc1C(=O)N(NC(=O)c1ccc2c(c1C)CC(C)(C)O2)C(C)(C)C`, the mortality at 2 mg/kg in experiment [1] worked out at 20%. In addition, the mortality at 1 mg/kg in experiment [2] stood at 10%. In addition, the mortality at 0.5 mg/kg in experiment [3] was found to be 0%. Moreover, the mortality at 100 mg/kg in experiment [4] was found to be 0%. Further, in experiment [5], the mortality at 200 mg/kg came out at 0%.

With `Cc1cc(C)cc(C(=O)N(NC(=O)c2ccc3c(c2C)CC(C)(C)O3)C(C)(C)C)c1`, the mortality at 2 mg/kg in experiment [1] amounted to 70%. For the same compound, the mortality at 1 mg/kg in experiment [2] was 0%. For the same compound, in experiment [6], the mortality at 10 mg/kg was determined as 0%. In addition, the mortality at 25 mg/kg in experiment [7] stood at 20%. For the same compound, the mortality at 100 mg/kg in experiment [4] was 100%. Further, the mortality at 50 mg/kg in experiment [8] was 90%. In experiment [5], the mortality at 200 mg/kg turned out to be 100%.

Turning to `Cc1c(C(=O)NN(C(=O)c2ccc(Cl)cc2Cl)C(C)(C)C)ccc2c1CC(C)(C)O2`, the mortality at 2 mg/kg in experiment [1] came out at 50%. Moreover, in experiment [2], the mortality at 1 mg/kg amounted to 0%. Also, the mortality at 100 mg/kg in experiment [4] came to 10%. Moreover, in experiment [8], the mortality at 50 mg/kg amounted to 0%. Moreover, the mortality at 200 mg/kg in experiment [5] amounted to 90%.

Regarding `Cc1c(C(=O)NN(C(=O)c2ccccc2)C(C)(C)C)ccc2c1CC(C)O2` (stereo unspecified), the mortality at 2 mg/kg in experiment [1] came out at 0%. In experiment [2], the mortality at 1 mg/kg stood at 0%. In addition, the mortality at 10 mg/kg in experiment [6] was found to be 0%. Moreover, the mortality at 25 mg/kg in experiment [7] was 80%. Also, the mortality at 100 mg/kg in experiment [4] was 100%. In experiment [8], the mortality at 50 mg/kg was determined as 90%. For the same compound, in experiment [5], the mortality at 200 mg/kg worked out at 100%.

In the case of `Cc1c(C(=O)NN(C(=O)c2cccc([N+](=O)[O-])c2)C(C)(C)C)ccc2c1CC(C)O2` (stereo unspecified), the mortality at 2 mg/kg in experiment [1] came out at 20%. Also, the mortality at 1 mg/kg in experiment [2] worked out at 10%. Also, the mortality at 0.5 mg/kg in experiment [3] was 0%. In addition, in experiment [4], the mortality at 100 mg/kg worked out at 0%. Further, in experiment [5], the mortality at 200 mg/kg amounted to 20%.

For `Cc1c(C(=O)NN(C(=O)c2cc(Cl)cc(Cl)c2)C(C)(C)C)ccc2c1CC(C)(C)O2`, the mortality at 2 mg/kg in experiment [1] is 30%. Also, in experiment [2], the mortality at 1 mg/kg was determined as 20%. Further, the mortality at 0.5 mg/kg in experiment [3] stood at 10%. Moreover, the mortality at 100 mg/kg in experiment [4] is 0%. Moreover, in experiment [5], the mortality at 200 mg/kg came to 60%.

`Cc1c(C(=O)NN(C(=O)c2ccccc2[N+](=O)[O-])C(C)(C)C)ccc2c1CC(C)(C)O2`: the mortality at 2 mg/kg in experiment [1] is 40%. The mortality at 1 mg/kg in experiment [2] was determined as 20%. In addition, the mortality at 0.5 mg/kg in experiment [3] was 10%. Further, the mortality at 100 mg/kg in experiment [4] turned out to be 0%. Moreover, the mortality at 200 mg/kg in experiment [5] was found to be 50%.

With `Cc1c(C(=O)NN(C(=O)c2ccc([N+](=O)[O-])cc2)C(C)(C)C)ccc2c1CC(C)O2` (stereo unspecified), the mortality at 2 mg/kg in experiment [1] was 40%. The mortality at 1 mg/kg in experiment [2] came to 0%. Also, the mortality at 100 mg/kg in experiment [4] was found to be 0%. Moreover, in experiment [5], the mortality at 200 mg/kg was 60%.

`Cc1c(C(=O)NN(C(=O)c2ccccc2)C(C)(C)C)ccc2c1CC(C)(C)O2`: in experiment [1], the mortality at 2 mg/kg is 50%. In addition, the mortality at 1 mg/kg in experiment [2] worked out at 30%. Also, in experiment [3], the mortality at 0.5 mg/kg stood at 10%. In experiment [4], the mortality at 100 mg/kg amounted to 10%. For the same compound, the mortality at 50 mg/kg in experiment [8] was found to be 0%. The mortality at 200 mg/kg in experiment [5] turned out to be 40%.

Turning to `Cc1c(C(=O)NN(C(=O)c2ccccc2Cl)C(C)(C)C)ccc2c1CC(C)(C)O2`, the mortality at 2 mg/kg in experiment [1] came out at 70%. Moreover, in experiment [2], the mortality at 1 mg/kg was 20%. Moreover, in experiment [3], the mortality at 0.5 mg/kg turned out to be 0%. Besides, in experiment [4], the mortality at 100 mg/kg was 0%. Also, the mortality at 200 mg/kg in experiment [5] was 60%.

Consider `Cc1c(C(=O)NN(C(=O)c2ccc([N+](=O)[O-])cc2)C(C)(C)C)ccc2c1CC(C)(C)O2`, for which the mortality at 2 mg/kg in experiment [1] was found to be 20%. The mortality at 1 mg/kg in experiment [2] was 0%. Further, in experiment [4], the mortality at 100 mg/kg came out at 0%. Moreover, in experiment [5], the mortality at 200 mg/kg was 10%.

Regarding `Cc1c(C(=O)NN(C(=O)c2ccc(Cl)cc2)C(C)(C)C)ccc2c1CC(C)(C)O2`, the mortality at 2 mg/kg in experiment [1] worked out at 60%. Further, the mortality at 1 mg/kg in experiment [2] is 10%. In addition, the mortality at 0.5 mg/kg in experiment [3] worked out at 0%. For the same compound, the mortality at 100 mg/kg in experiment [4] turned out to be 10%. Also, the mortality at 50 mg/kg in experiment [8] stood at 0%. The mortality at 200 mg/kg in experiment [5] amounted to 90%.

With `Cc1c(C(=O)NN(C(=O)c2cccc(Cl)c2)C(C)(C)C)ccc2c1CC(C)(C)O2`, the mortality at 2 mg/kg in experiment [1] came to 10%. The mortality at 1 mg/kg in experiment [2] turned out to be 0%. In addition, the mortality at 100 mg/kg in experiment [4] turned out to be 10%. Besides, the mortality at 50 mg/kg in experiment [8] came out at 0%. In experiment [5], the mortality at 200 mg/kg stood at 80%.

`COc1ccc(C(=O)N(NC(=O)c2ccc3c(c2C)CC(C)(C)O3)C(C)(C)C)cc1`: in experiment [1], the mortality at 2 mg/kg was determined as 10%. Besides, in experiment [2], the mortality at 1 mg/kg was determined as 0%. The mortality at 100 mg/kg in experiment [4] amounted to 0%. The mortality at 200 mg/kg in experiment [5] was determined as 60%.

Turning to `Cc1c(C(=O)NN(C(=O)c2ccc(Cl)cc2Cl)C(C)(C)C)ccc2c1CC(C)O2` (stereo unspecified), the mortality at 2 mg/kg in experiment [1] is 0%. Moreover, in experiment [2], the mortality at 1 mg/kg was found to be 0%. Further, the mortality at 10 mg/kg in experiment [6] turned out to be 0%. Further, the mortality at 25 mg/kg in experiment [7] is 90%. The mortality at 100 mg/kg in experiment [4] came to 100%. The mortality at 50 mg/kg in experiment [8] came out at 100%. For the same compound, the mortality at 200 mg/kg in experiment [5] is 100%.

As to `Cc1cccc(C(=O)N(NC(=O)c2ccc3c(c2C)CC(C)(C)O3)C(C)(C)C)c1`, in experiment [1], the mortality at 2 mg/kg is 50%. In experiment [2], the mortality at 1 mg/kg amounted to 10%. Also, the mortality at 0.5 mg/kg in experiment [3] is 10%. Further, the mortality at 25 mg/kg in experiment [7] is 0%. Besides, the mortality at 100 mg/kg in experiment [4] stood at 90%. The mortality at 50 mg/kg in experiment [8] was 30%. Also, the mortality at 200 mg/kg in experiment [5] worked out at 100%.

In the case of `Cc1c(C(=O)NN(C(=O)c2cc([N+](=O)[O-])cc([N+](=O)[O-])c2)C(C)(C)C)ccc2c1CC(C)O2` (stereo unspecified), the mortality at 2 mg/kg in experiment [1] turned out to be 30%. Further, the mortality at 1 mg/kg in experiment [2] was 20%. Also, in experiment [3], the mortality at 0.5 mg/kg was 10%. In experiment [4], the mortality at 100 mg/kg stood at 0%. Also, the mortality at 200 mg/kg in experiment [5] is 20%.

In the case of `Cc1c(C(=O)NN(C(=O)c2ccc(Cl)cc2)C(C)(C)C)ccc2c1CC(C)O2` (stereo unspecified), the mortality at 2 mg/kg in experiment [1] was found to be 0%. In addition, the mortality at 1 mg/kg in experiment [2] stood at 0%. For the same compound, the mortality at 10 mg/kg in experiment [6] is 0%. For the same compound, in experiment [7], the mortality at 25 mg/kg turned out to be 90%. For the same compound, in experiment [4], the mortality at 100 mg/kg came to 100%. In addition, in experiment [8], the mortality at 50 mg/kg worked out at 100%. Moreover, the mortality at 200 mg/kg in experiment [5] was 100%.

On to `COc1cccc(C(=O)N(NC(=O)c2ccc3c(c2C)CC(C)(C)O3)C(C)(C)C)c1`, for which, in experiment [1], the mortality at 2 mg/kg came to 40%. The mortality at 1 mg/kg in experiment [2] is 30%. Also, the mortality at 0.5 mg/kg in experiment [3] stood at 10%. For the same compound, the mortality at 25 mg/kg in experiment [7] is 0%. The mortality at 100 mg/kg in experiment [4] came to 30%. The mortality at 50 mg/kg in experiment [8] is 20%. In experiment [5], the mortality at 200 mg/kg came to 100%.

With `Cc1c(C(=O)NN(C(=O)c2cc([N+](=O)[O-])cc([N+](=O)[O-])c2)C(C)(C)C)ccc2c1CC(C)(C)O2`, in experiment [1], the mortality at 2 mg/kg came to 30%. Besides, the mortality at 1 mg/kg in experiment [2] worked out at 20%. The mortality at 0.5 mg/kg in experiment [3] worked out at 10%. Moreover, in experiment [4], the mortality at 100 mg/kg amounted to 0%. Moreover, in experiment [5], the mortality at 200 mg/kg was 40%.

`Cc1c(C(=O)NN(C(=O)c2cccc([N+](=O)[O-])c2)C(C)(C)C)ccc2c1CC(C)(C)O2`: the mortality at 2 mg/kg in experiment [1] amounted to 30%. Also, the mortality at 1 mg/kg in experiment [2] is 20%. Further, in experiment [3], the mortality at 0.5 mg/kg was found to be 10%. The mortality at 100 mg/kg in experiment [4] was 0%. In addition, the mortality at 200 mg/kg in experiment [5] was 10%.

These data come from ChEMBL document CHEMBL3046382, “Synthesis and insecticidal activities and SAR studies of novel benzoheterocyclic diacylhydrazine derivatives” (2009).
